Values after ≈ are worked out from the molar mass of the structure shown.
Experiments:
[1] = Solubility of the compound at pH 6.5; assay type: physicochemical; details: buffer
[2] = Metabolic stability in human liver microsomes assessed as compound remaining after 1 hr; assay type: ADME, Microsome; details: read-out: Stability
How it was run: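 Human liver microsomes; percent parent compound remaining after 1 h incubation.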

[3] = Clearance in rat at 2 mg/kg at pH 5; assay type: ADME, organism-based; parameters: dose 2 mg/kg; details: in vivo
[4] = Volume of distribution in rat; assay type: ADME, organism-based; details: in vivo
Rattus norvegicus [5] = organism: Rattus norvegicus; assay: Unbound volume of distribution in rat; assay type: ADME, organism-based; details: in vivo
[6] = Clearance in dog at 2 mg/kg; assay type: ADME, organism-based, Canis lupus familiaris; parameters: dose 2 mg/kg; details: in vivo
How it was run: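 Clearance in mL/min/kg after a 2 mpk dose (n = 3) in vehicle 70% PEG400/20% 0.05 M citrate buffer/10% ethanol, pH 5.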

[7] = Volume of distribution in dog; assay type: ADME, organism-based, Canis lupus familiaris; details: in vivo
How it was run: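 Volume of distribution expressed in L/kg.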

[8] = Oral bioavailability in rat at 2 mg/kg; assay type: ADME, organism-based; details: in vivo
[9] = target: cGMP-specific 3',5'-cyclic phosphodiesterase (Homo sapiens, UniProt O76074); assay: Inhibition of PDE5
[10] = Selectivity ratio of IC50 for PDE6 to IC50 for PDE5
How it was run: (§1)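 Fold selectivity calculated as PDE11 IC50/PDE5 IC50 or PDE6 IC50/PDE5 IC50, with IC50 values in nM.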

[11] = Selectivity ratio of IC50 for PDE11 to IC50 for PDE5; how it was run: as §1
[12] = target: 3',5'-cyclic-AMP phosphodiesterase 7B (Homo sapiens, UniProt Q9NP56); assay: Inhibition of PDE7B
[13] = target: High affinity cAMP-specific and IBMX-insensitive 3',5'-cyclic phosphodiesterase 8A (Homo sapiens, UniProt O60658); assay: Inhibition of PDE8A
[14] = target: High affinity cAMP-specific and IBMX-insensitive 3',5'-cyclic phosphodiesterase 8B (Homo sapiens, UniProt O95263); assay: Inhibition of PDE8B
[15] = Inhibition of PDE9
[16] = Inhibition of PDE10
Adenosine receptor A1 = target: T1, Adenosine receptor A1 (Homo sapiens, UniProt P30542); assay: Inhibition of adenosine A1 receptor
T1 sequence (P30542 whole entry): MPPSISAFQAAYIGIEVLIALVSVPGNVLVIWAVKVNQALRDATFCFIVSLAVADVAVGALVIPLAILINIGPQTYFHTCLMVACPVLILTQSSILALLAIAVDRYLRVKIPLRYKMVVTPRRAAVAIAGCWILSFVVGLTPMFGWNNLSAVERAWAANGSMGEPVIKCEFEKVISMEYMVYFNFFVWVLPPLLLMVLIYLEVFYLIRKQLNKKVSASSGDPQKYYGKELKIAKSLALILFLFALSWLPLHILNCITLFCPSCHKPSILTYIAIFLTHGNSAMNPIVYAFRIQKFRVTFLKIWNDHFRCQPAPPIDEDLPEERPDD

Acetylcholinesterase = Acetylcholinesterase (Homo sapiens, UniProt P22303); assay: Inhibition of acetylcholinesterase
CYP2C9 = CYP2C9 (Homo sapiens, UniProt P11712); assay: Inhibition of CYP2C9 at 3 uM; assay type: ADME
Chain of CYP2C9 (P11712 whole entry): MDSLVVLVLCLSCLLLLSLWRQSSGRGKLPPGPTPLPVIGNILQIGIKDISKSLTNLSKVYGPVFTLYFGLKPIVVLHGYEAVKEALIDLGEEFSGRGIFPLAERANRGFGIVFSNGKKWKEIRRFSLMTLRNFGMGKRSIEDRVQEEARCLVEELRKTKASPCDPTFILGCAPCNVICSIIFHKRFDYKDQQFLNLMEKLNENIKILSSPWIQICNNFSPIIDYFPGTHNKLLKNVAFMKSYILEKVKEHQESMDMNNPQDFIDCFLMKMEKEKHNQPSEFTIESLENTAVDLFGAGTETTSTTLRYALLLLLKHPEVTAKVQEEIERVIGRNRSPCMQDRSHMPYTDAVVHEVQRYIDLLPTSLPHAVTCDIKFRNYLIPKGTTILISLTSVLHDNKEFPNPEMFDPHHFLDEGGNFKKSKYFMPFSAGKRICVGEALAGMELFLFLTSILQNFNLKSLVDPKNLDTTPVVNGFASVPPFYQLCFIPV

CYP2D6 = CYP2D6 (Homo sapiens, UniProt P10635); assay: Inhibition of CYP2D6 at 3 uM; assay type: ADME
CYP3A4 = CYP3A4 (Homo sapiens, UniProt P08684); assay: Inhibition of CYP3A4 at 3 uM; assay type: ADME
Rattus norvegicus [17] = assay: Antihypertensive activity in spontaneous hypertensive rat assessed as reduction in systolic blood pressure at 20 mg/kg measured after 24 hrs; assay type: functional, Artery
[18] = target: Dual specificity calcium/calmodulin-dependent 3',5'-cyclic nucleotide phosphodiesterase 1A (Homo sapiens, UniProt P54750); assay: Inhibition of PDE1A
Chain of Dual specificity calcium/calmodulin-dependent 3',5'-cyclic nucleotide phosphodiesterase 1A (P54750 whole entry): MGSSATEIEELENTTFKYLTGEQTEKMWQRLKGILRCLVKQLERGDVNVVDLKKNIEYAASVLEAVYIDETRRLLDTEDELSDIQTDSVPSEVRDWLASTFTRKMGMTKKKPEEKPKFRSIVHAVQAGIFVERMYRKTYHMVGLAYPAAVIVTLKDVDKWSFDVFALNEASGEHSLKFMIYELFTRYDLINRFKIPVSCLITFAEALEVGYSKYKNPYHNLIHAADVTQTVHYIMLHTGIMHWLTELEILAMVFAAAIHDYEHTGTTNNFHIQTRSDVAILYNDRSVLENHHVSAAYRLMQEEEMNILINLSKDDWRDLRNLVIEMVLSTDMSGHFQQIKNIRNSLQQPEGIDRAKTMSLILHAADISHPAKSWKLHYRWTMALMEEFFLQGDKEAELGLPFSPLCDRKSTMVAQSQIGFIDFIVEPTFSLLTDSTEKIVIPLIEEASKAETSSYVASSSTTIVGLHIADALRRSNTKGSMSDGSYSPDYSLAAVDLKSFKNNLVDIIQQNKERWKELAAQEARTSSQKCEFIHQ

[19] = target: Dual specificity calcium/calmodulin-dependent 3',5'-cyclic nucleotide phosphodiesterase 1B (Homo sapiens, UniProt Q01064); assay: Inhibition of PDE1B
[20] = target: Dual specificity calcium/calmodulin-dependent 3',5'-cyclic nucleotide phosphodiesterase 1C (Homo sapiens, UniProt Q14123); assay: Inhibition of PDE1C
Chain of Dual specificity calcium/calmodulin-dependent 3',5'-cyclic nucleotide phosphodiesterase 1C (Q14123 whole entry): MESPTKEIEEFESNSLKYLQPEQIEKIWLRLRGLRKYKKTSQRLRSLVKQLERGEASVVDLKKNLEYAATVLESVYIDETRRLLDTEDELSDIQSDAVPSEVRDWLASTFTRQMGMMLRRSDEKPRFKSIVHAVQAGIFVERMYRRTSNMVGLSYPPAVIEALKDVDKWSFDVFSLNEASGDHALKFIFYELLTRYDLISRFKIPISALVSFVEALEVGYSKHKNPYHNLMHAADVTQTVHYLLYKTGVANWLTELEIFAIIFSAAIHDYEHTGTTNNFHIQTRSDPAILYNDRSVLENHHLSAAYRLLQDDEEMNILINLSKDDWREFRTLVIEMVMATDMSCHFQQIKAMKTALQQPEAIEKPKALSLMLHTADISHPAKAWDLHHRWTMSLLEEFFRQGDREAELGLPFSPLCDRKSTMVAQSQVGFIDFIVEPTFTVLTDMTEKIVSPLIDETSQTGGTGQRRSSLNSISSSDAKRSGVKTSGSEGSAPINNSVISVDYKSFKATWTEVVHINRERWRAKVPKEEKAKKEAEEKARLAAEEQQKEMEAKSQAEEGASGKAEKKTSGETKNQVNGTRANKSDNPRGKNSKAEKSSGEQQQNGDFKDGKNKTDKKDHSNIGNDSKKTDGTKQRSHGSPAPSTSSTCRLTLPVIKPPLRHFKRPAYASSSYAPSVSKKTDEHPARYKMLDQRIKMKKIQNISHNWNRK

[21] = Inhibition of PDE2
[22] = target: cGMP-inhibited 3',5'-cyclic phosphodiesterase 3A (Homo sapiens, UniProt Q14432); assay: Inhibition of PDE3A
Chain of cGMP-inhibited 3',5'-cyclic phosphodiesterase 3A (Q14432 whole entry): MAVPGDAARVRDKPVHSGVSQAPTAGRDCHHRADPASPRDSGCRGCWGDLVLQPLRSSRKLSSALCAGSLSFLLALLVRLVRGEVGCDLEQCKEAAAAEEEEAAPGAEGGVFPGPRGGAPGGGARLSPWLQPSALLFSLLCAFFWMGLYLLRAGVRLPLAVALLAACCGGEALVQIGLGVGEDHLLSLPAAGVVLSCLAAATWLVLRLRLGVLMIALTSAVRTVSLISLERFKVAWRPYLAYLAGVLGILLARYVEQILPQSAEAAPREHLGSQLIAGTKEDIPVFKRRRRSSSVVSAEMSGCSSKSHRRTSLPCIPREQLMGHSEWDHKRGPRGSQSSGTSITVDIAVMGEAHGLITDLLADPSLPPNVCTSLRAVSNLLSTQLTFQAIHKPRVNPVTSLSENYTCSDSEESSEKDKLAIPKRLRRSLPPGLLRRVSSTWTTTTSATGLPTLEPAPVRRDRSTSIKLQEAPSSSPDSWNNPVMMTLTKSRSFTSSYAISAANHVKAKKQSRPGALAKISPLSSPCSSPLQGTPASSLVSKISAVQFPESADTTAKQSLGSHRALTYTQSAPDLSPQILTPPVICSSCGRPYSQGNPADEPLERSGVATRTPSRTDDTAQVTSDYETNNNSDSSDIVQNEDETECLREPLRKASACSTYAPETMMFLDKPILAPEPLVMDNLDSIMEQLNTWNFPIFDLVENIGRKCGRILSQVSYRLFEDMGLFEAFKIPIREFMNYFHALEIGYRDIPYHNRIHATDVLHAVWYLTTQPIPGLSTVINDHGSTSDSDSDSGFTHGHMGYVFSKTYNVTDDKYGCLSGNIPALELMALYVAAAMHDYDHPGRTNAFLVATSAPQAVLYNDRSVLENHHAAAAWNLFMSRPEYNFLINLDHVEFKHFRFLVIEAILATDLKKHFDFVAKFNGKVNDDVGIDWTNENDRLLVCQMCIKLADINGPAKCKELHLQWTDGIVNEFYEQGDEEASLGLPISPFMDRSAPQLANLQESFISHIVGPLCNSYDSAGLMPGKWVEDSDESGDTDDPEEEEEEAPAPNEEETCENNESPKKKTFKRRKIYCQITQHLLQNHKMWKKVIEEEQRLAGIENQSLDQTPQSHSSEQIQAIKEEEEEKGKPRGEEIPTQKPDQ

[23] = target: cGMP-inhibited 3',5'-cyclic phosphodiesterase 3B (Homo sapiens, UniProt Q13370); assay: Inhibition of PDE3B
Chain of cGMP-inhibited 3',5'-cyclic phosphodiesterase 3B (Q13370 whole entry): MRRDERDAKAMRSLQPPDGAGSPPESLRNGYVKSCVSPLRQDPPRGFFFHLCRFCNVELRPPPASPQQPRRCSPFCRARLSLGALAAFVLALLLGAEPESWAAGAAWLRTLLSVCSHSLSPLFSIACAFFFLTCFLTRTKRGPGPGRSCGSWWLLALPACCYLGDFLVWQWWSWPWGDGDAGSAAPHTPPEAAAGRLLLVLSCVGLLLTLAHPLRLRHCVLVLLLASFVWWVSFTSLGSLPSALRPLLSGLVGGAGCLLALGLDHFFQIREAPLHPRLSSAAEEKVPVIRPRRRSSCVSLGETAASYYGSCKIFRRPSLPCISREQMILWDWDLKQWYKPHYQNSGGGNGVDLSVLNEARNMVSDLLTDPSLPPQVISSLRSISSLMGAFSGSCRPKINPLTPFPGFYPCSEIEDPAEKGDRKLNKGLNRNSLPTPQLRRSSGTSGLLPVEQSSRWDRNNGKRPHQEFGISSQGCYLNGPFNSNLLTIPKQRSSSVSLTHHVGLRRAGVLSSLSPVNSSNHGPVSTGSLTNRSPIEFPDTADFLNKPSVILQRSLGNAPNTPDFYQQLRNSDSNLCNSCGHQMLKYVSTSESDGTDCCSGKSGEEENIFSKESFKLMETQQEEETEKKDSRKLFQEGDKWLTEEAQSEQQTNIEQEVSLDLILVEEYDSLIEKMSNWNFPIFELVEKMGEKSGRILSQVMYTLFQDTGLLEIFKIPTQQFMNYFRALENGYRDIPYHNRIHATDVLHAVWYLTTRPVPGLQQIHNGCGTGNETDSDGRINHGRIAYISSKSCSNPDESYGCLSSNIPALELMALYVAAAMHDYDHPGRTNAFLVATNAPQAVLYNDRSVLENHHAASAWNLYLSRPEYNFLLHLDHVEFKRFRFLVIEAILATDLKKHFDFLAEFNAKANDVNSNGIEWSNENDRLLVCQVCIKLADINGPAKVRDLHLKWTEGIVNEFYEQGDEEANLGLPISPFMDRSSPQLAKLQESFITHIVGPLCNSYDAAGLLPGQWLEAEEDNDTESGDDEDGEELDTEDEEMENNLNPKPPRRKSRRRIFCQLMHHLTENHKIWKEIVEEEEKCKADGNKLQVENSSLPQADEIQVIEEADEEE

[24] = target: 3',5'-cyclic-AMP phosphodiesterase 4A (Homo sapiens, UniProt P27815); assay: Inhibition of PDE4A
Chain of 3',5'-cyclic-AMP phosphodiesterase 4A (P27815 whole entry): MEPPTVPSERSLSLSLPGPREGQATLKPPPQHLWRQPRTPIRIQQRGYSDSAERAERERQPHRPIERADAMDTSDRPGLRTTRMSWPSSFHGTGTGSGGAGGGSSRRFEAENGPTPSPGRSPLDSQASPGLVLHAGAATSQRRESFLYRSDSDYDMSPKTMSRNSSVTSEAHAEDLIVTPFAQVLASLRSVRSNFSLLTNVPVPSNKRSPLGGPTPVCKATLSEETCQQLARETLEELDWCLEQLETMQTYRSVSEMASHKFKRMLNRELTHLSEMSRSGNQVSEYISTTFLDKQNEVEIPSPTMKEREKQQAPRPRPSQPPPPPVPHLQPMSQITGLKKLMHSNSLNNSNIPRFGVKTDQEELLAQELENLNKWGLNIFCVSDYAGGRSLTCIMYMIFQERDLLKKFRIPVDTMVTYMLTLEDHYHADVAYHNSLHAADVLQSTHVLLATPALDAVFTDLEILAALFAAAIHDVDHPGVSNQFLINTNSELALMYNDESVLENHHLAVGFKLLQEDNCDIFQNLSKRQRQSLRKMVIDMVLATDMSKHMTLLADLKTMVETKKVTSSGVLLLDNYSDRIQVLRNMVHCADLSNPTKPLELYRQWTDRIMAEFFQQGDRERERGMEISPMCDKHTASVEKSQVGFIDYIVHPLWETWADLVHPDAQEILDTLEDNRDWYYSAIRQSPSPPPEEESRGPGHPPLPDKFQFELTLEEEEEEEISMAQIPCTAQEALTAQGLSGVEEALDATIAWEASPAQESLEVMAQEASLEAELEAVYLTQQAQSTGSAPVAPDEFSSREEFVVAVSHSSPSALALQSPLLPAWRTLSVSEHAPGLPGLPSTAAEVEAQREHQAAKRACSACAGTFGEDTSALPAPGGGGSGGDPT

[25] = target: 3',5'-cyclic-AMP phosphodiesterase 4B (Homo sapiens, UniProt Q07343); assay: Inhibition of PDE4B
[26] = target: 3',5'-cyclic-AMP phosphodiesterase 4C (Homo sapiens, UniProt Q08493); assay: Inhibition of PDE4C
[27] = target: High affinity 3',5'-cyclic-AMP phosphodiesterase 7A (Homo sapiens, UniProt Q13946); assay: Inhibition of PDE7A

CCCOCCn1c(=O)c(NC2CCC(O)CC2)nc2cnc(-c3ccc(OC)nc3)cc21 (stereo not drawn)
solubility [1]: 21 µM (≈ 9.52 µg/mL) | remaining at 1 h [2]: 84% | clearance [3]: 5.5 mL/min/kg | Vd [4]: 1.35 L/kg | Vdu (Rattus norvegicus [5]): 96 L/kg | clearance [6]: 5.5 mL/min/kg | Vd [7]: 3.5 L/kg | bioavailability [8]: 50% | IC50 [9]: 0.05 nM | Ratio IC50 [10]: 200 | Ratio IC50 [11]: 1320

CCCOCCn1c(=O)c(N2CCN(CCO)CC2)nc2ncc(-c3ccc(OC)nc3)cc21
IC50 [9]: 0.35 nM | Ratio IC50 [10]: 245 | Ratio IC50 [11]: 1770

CCCOCCn1c(=O)nc(N2CCN(CC(=O)O)CC2)c2nnc(-c3ccc(OC)nc3)cc21
IC50 [9]: 0.1 nM | Ratio IC50 [10]: 143 | Ratio IC50 [11]: 1330

CCCOCCn1c(=O)nc(NC2CCCC(C(=O)O)C2)c2nnc(-c3ccc(OC)nc3)cc21 (stereo not drawn)
IC50 [9]: 0.01 nM

CCOCCn1c(=O)nc(NC2CCC(O)CC2)c2nnc(-c3ccc(OC)nc3)cc21 (stereo not drawn)
IC50 [9]: 0.36 nM

CCCOCCn1c(=O)nc(NC2CCC(O)CC2)c2ncc(-c3ccc(OC)nc3)cc21 (stereo not drawn)
IC50 [9]: 0.1 nM | Ratio IC50 [10]: 1020 | Ratio IC50 [11]: 3830

CCCOCCn1c(=O)nc(N[C@@H]2CCCC[C@@H]2C(=O)O)c2nnc(-c3ccc(OC)nc3)cc21 (racemic)
IC50 [9]: 0.02 nM | Ratio IC50 [10]: 110 | Ratio IC50 [11]: 296

CCCOCCn1c(=O)nc(N2CCC(C(=O)O)CC2)c2nnc(-c3ccc(OC)nc3)cc21
IC50 [9]: 0.01 nM | Ratio IC50 [10]: 119 | Ratio IC50 [11]: 532

CCCOCCn1c(=O)nc(NC2CCC(C(=O)O)CC2)c2nnc(-c3ccc(OC)nc3)cc21 (stereo not drawn)
IC50 [9]: 0.02 nM | Ratio IC50 [10]: 246 | Ratio IC50 [11]: 541

CCOCCn1c(=O)nc(NCC(=O)N(C)C)c2nnc(-c3ccc(OC)nc3)cc21
IC50 [9]: 1.47 nM | Ratio IC50 [10]: 119 | Ratio IC50 [11]: 199

CCCOCCn1c(=O)c(NCCN2CCOCC2)nc2cnc(-c3ccc(OC)nc3)cc21
Ratio IC50 [10]: 158 | Ratio IC50 [11]: 4860

CCCOCCn1c(=O)nc(NCCN2CCOCC2)c2cnc(-c3ccc(OC)nc3)cc21
IC50 [9]: 0.08 nM | Ratio IC50 [10]: 334 | Ratio IC50 [11]: 9050

CCCOCCn1c(=O)nc(NCCO)c2nnc(-c3ccc(OC)nc3)cc21
IC50 [9]: 0.22 nM | Ratio IC50 [10]: 290 | Ratio IC50 [11]: 240

CCCOCCn1c(=O)nc(N2CCC(CC(=O)O)CC2)c2nnc(-c3ccc(OC)nc3)cc21
IC50 [9]: 0.04 nM | Ratio IC50 [10]: 254 | Ratio IC50 [11]: 1060

COc1ccc(-c2cc3c(nn2)c(NC2CCC(O)CC2)nc(=O)n3CCOCC(F)(F)F)cn1 (stereo not drawn)
IC50 [9]: 0.04 nM

CCCOCCn1c(=O)nc(NCCN2CCOCC2)c2nnc(-c3ccc(OC)nc3)cc21
IC50 [9]: 0.09 nM | Ratio IC50 [10]: 573 | Ratio IC50 [11]: 6820

CCCOCCn1c(=O)nc(N2CCN(CCO)CC2)c2ncc(-c3ccc(OC)nc3)cc21
IC50 [9]: 1.64 nM | Ratio IC50 [10]: 381 | Ratio IC50 [11]: > 1220

CCCOCCn1c(=O)nc(NCCC(=O)O)c2nnc(-c3ccc(OC)nc3)cc21
IC50 [9]: 0.05 nM | Ratio IC50 [10]: 139 | Ratio IC50 [11]: 250

CCCOCCn1c(=O)nc(N[C@H](C)C(=O)O)c2nnc(-c3ccc(OC)nc3)cc21
IC50 [9]: 0.13 nM | Ratio IC50 [10]: 110 | Ratio IC50 [11]: 76

CCCOCCn1c(=O)nc(N2CCN(CCO)CC2)c2nnc(-c3ccc(OC)nc3)cc21
IC50 [9]: 1.3 nM | Ratio IC50 [10]: 124 | Ratio IC50 [11]: 834

CCCOCCn1c(=O)c(N2CCN(CCO)CC2)nc2cnc(-c3ccc(OC)nc3)cc21
Ratio IC50 [10]: 157 | Ratio IC50 [11]: 2460

CCCOCCn1c(=O)nc(N2CCC(O)CC2)c2nnc(-c3ccc(OC)nc3)cc21
IC50 [9]: 0.28 nM | Ratio IC50 [10]: 194 | Ratio IC50 [11]: 240

COc1ccc(-c2cc3c(nn2)c(NCC(=O)N(C)C)nc(=O)n3CCOCC(F)(F)F)cn1
IC50 [9]: 0.38 nM | Ratio IC50 [10]: 2200 | Ratio IC50 [11]: 4170

CCCOCCn1c(=O)nc(N2CCCC(C(=O)O)C2)c2nnc(-c3ccc(OC)nc3)cc21 (stereo not drawn)
IC50 [9]: 0.06 nM | Ratio IC50 [10]: 162 | Ratio IC50 [11]: 297

CCCOCCn1c(=O)nc(NC2CCC(O)CC2)c2cnc(-c3ccc(OC)nc3)cc21 (stereo not drawn)
IC50 [9]: 0.05 nM | Ratio IC50 [10]: 675 | Ratio IC50 [11]: 3950

CCCOCCn1c(=O)nc(NCCOC(C)C)c2cnc(-c3ccc(OC)nc3)cc21
IC50 [9]: 0.1 nM | Ratio IC50 [10]: 450 | Ratio IC50 [11]: 9560

COc1ccc(-c2cc3c(nn2)c(N2CCN(CCO)CC2)nc(=O)n3CCOCC(F)(F)F)cn1
IC50 [9]: 0.64 nM | Ratio IC50 [10]: 818 | Ratio IC50 [11]: > 311

CCCOCCn1c(=O)nc(NC2CCNCC2)c2nnc(-c3ccc(OC)nc3)cc21
IC50 [9]: 1.31 nM | Ratio IC50 [10]: 576 | Ratio IC50 [11]: 1530

CCOCCn1c(=O)nc(N2CCN(CCO)CC2)c2nnc(-c3ccc(OC)nc3)cc21
IC50 [9]: 2.43 nM | Ratio IC50 [10]: 98 | Ratio IC50 [11]: 286

CCCOCCn1c(=O)nc(NC(C)(C)C(=O)O)c2nnc(-c3ccc(OC)nc3)cc21
IC50 [9]: 0.05 nM | Ratio IC50 [10]: 145 | Ratio IC50 [11]: 129

CCCOCCn1c(=O)nc(NCC(=O)N(C)C)c2nnc(-c3ccc(OC)nc3)cc21
IC50 [9]: 0.44 nM | Ratio IC50 [10]: 296 | Ratio IC50 [11]: 277

CCCOCCn1c(=O)nc(N2CCN(CCO)CC2)c2cnc(-c3ccc(OC)nc3)cc21
IC50 [9]: 1.38 nM | Ratio IC50 [10]: 181 | Ratio IC50 [11]: > 1450

CCCOCCn1c(=O)c(NC2CCC(O)CC2)nc2ncc(-c3ccc(OC)nc3)cc21 (stereo not drawn)
Ratio IC50 [10]: 48 | Ratio IC50 [11]: 675

CCCOCCn1c(=O)nc(NC2CCC(O)CC2)c2nnc(-c3ccc(OC)nc3)cc21 (stereo not drawn)
IC50 [12]: > 2000 nM | IC50 [13]: > 2000 nM | IC50 [14]: > 2000 nM | IC50 [15]: > 2000 nM | IC50 [16]: > 2000 nM | IC50 (Adenosine receptor A1): 440 nM | IC50 (Acetylcholinesterase): 5600 nM | solubility [1]: > 100 µM | remaining at 1 h [2]: 72% | clearance [3]: 2.4 mL/min/kg | Vd [4]: 0.6 L/kg | Vdu (Rattus norvegicus [5]): 4.8 L/kg | clearance [6]: 1.6 mL/min/kg | Vd [7]: 0.3 L/kg | bioavailability [8]: 85% | IC50 [9]: 0.02 nM | Ratio IC50 [10]: 108 | Ratio IC50 [11]: 741 | inhibition at 3 µM (CYP2C9): 9% | inhibition at 3 µM (CYP2D6): 5% | inhibition at 3 µM (CYP3A4): 23% | Activity (Rattus norvegicus [17]): 20 mmHg | IC50 [18]: > 2000 nM | IC50 [19]: > 2000 nM | IC50 [20]: > 2000 nM | IC50 [21]: > 2000 nM | IC50 [22]: > 2000 nM | IC50 [23]: > 2000 nM | IC50 [24]: > 2000 nM | IC50 [25]: > 2000 nM | IC50 [26]: > 2000 nM | IC50 [27]: > 2000 nM

CCCOCCn1c(=O)nc(N[C@@H]2CCCC[C@H]2C(=O)O)c2nnc(-c3ccc(OC)nc3)cc21 (racemic)
IC50 [9]: 0.27 nM | Ratio IC50 [10]: 47 | Ratio IC50 [11]: 1390

Source: ChEMBL document CHEMBL1914420, “Investigation of the pyrazinones as PDE5 inhibitors: evaluation of regioisomeric projections into the solvent region” (Bioorg Med Chem Lett, 2011)
